From ChEMBL document CHEMBL1142266, “Structure-based virtual screening for the discovery of natural inhibitors for human rhinovirus coat protein” (J Med Chem, 2008)
≈ marks a conversion by molar mass, not a printed value. Calls of active or inactive are those of the source. The rule behind the calls is not given here.

Legend:
rhinovirus A2 [1] = test: Antiviral activity against HRV2 in HeLa cells; type: functional, organism-based; details: Rhinovirus A
Summary of the method: (§1)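 Cytopathic-effect inhibition assays in HeLa cells infected with pleconaril-sensitive HRV-1A, -2, -14 or -16. Dose-dependent inhibition of virus-induced CPE was measured, and the 50% inhibitory concentration (IC50) was derived.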

rhinovirus B14 = test: Antiviral activity against HRV14 in HeLa cells; type: functional, organism-based; summary of the method: as §1
Human rhinovirus 1A = test: Antiviral activity against HRV1A in HeLa cells; type: functional, organism-based; summary of the method: as §1
[2] = Selectivity index, ratio of CC50 for HeLa cells to IC50 for HRV2 in HeLa cells; type: functional, Homo sapiens
[3] = Cytotoxicity against human HeLa cells after 72 hrs; type: cell-based
rhinovirus A16 [4] = test: Antiviral activity against HRV16 in HeLa cells; type: functional, organism-based; summary of the method: as §1
rhinovirus A2 [5] = test: Inactivation of HRV2 assessed as reduction in plaque at 0.25 ug/ml after 1 hr; type: functional; parameters: scale not given: the % may be the effect or the level left
Summary of the method: (§2)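 Direct-inactivation test using a modified plaque-reduction format. HRV-2 was incubated with or without compound at 37 °C for 1 h, and the suspensions were then diluted 100-fold. Residual virus titer was determined by plaque assay on HeLa cells, with pleconaril run as positive control.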

[6] = Selectivity for HRV2 over HRV16; type: functional
rhinovirus A16 [7] = test: Inhibition of HRV16 replication cycle progression; type: functional, organism-based; details: Rhinovirus A
rhinovirus A2 [8] = test: Inhibition of HRV2 replication cycle progression; type: functional, organism-based; details: Rhinovirus A
rhinovirus A2 [9] = test: Inhibition of HRV2 absorption on HeLa cells assessed as reduction in plaques at 0.25 ug/ml after 2 hrs; type: functional; details: Rhinovirus A
rhinovirus A2 [10] = test: Inhibition of HRV2 absorption on HeLa cells assessed as reduction in plaques at 2.5 ug/ml after 2 hrs; type: functional; details: Rhinovirus A
rhinovirus A2 [11] = test: Inactivation of HRV2 assessed as reduction in plaque at 2.5 ug/ml after 1 hr; type: functional, organism-based; summary of the method: as §2

Row | IC50 (rhinovirus A2 [1]) [µg/mL] | IC50 (rhinovirus B14; Rhinovirus B) [µg/mL] | EC50 (rhinovirus A16 [7]) [µM] | IC50 (Human rhinovirus 1A) [µg/mL] | EC50 (rhinovirus A2 [8]) [µM] | IC50 (rhinovirus A16 [4]; Rhinovirus A) [µg/mL] | Structure (SMILES) | Activity (rhinovirus B14) | Activity (Human rhinovirus 1A) | Ratio CC50/IC50 [2] | CC50 at 72 h [3] [µg/mL] | Activity (rhinovirus A16 [4]) | Activity (rhinovirus A2 [5]) [%] | Selectivity ratio [6] | inhibition at 0.25 µg/mL (rhinovirus A2 [9]) [%] | inhibition at 2.5 µg/mL (rhinovirus A2 [10]) [%] | Activity (rhinovirus A2 [11])
1 | 1 (≈ 2.61 µM) |  |  |  |  |  | C=C1CC[C@@H](O)C(C)(C)C1CC/C(C)=C/COc1ccc2ccc(=O)oc2c1 (some centres not stated) [FARNESIFEROL B] | inactive | inactive | 8.2 | 8.2 (≈ 21.4 µM) | inactive |  |  |  |  | 
2 | 0.01 (≈ 0.0262 µM) | 0.02 (≈ 0.0524 µM) | 0.57 | 0.02 (≈ 0.0524 µM) | 0.04 | 0.02 (≈ 0.0524 µM) | Cc1cc(CCCOc2c(C)cc(-c3noc(C(F)(F)F)n3)cc2C)on1 [PLECONARIL] |  |  | 1260 | 12.6 (≈ 33 µM) |  | 84.3 | 10 | 100 |  | 
3 | 0.96 (≈ 2.51 µM) |  |  |  |  |  | C/C(=C\COc1ccc2ccc(=O)oc2c1)CCC1C(C)(C)[C@H]2CC[C@]1(C)O2 (some centres not stated) [FARNESIFEROL] | inactive | inactive | 8.02 | 7.7 (≈ 20.1 µM) | inactive |  |  |  | 35.2 | inactive
4 | > 15.5 |  |  |  |  |  | CC(=O)O[C@H]1CC[C@]2(C)[C@H](CC[C@@](C)(O)[C@@H]2COc2ccc3ccc(=O)oc3c2)C1(C)C [KELLARIN] | inactive | inactive | <1 | 15.5 (≈ 35 µM) | inactive |  |  |  |  | 
5 | > 10 |  |  |  |  |  | C[C@H]1CC=C2[C@H](CC[C@H](O)C2(C)C)[C@@]1(C)COc1ccc2ccc(=O)oc2c1 [MICROLOBIDENE] | inactive | inactive | <1 | 10 (≈ 26.1 µM) | inactive |  |  |  |  | 
